The values that follow come from ChEMBL document CHEMBL4364340, “Discovery of N-(1-Acryloylazetidin-3-yl)-2-(1H-indol-1-yl)acetamides as Covalent Inhibitors of KRASG12C” (ACS Med Chem Lett, 2019).

pIC50: −log10 of the molar value.

The test system of one data set is GTPase KRas (Homo sapiens), P01116 [G12C]. In words: Inhibition of KRAS G12C mutant (unknown origin) at 10 uM incubated for 0.02 hrs in presence of GDP by rapidfire mass spectrometry analysis relative to control.
Conditions: not given
In outline:
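Intact-protein mass spectrometry of covalent adduct formation at Cys12 of GDP-bound KRASG12C. Test compound at 10 μM, with read-outs at 0.02, 0.2, 2 and 20 h. Values are the relative % of protein bound, measured directly under pseudo-first-order conditions. Earlier incubations in the paper used 2 μM protein.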
In the case of `C=CC(=O)N1CC(NC(=O)Cn2cc(C(=O)N3CCc4c(cccc4OC)C3)c3cc(Br)ccc32)C1`, the inhibition (commonly the share of the control response that was lost under treatment) was 13%.

Another data set concerns the target GTPase KRas (Homo sapiens, UniProt P01116, G12C). In words: Inhibition of KRAS G12C mutant in human MIAPaCa2 cells assessed as reduction in EGF-induced ERK1/2 phosphorylation incubated for 4 hrs followed by EGF addition by luminescence based assay. It counts as cell-based.
Conditions: not given
Consider `C=CC(=O)N1CC(NC(=O)COc2ccc(Br)cc2C(=O)N2CC=C(c3ccccc3)C2)C1`, for which the pIC50 (commonly −log10 of the IC50, conventionally taken in molar units) was 4.95.
Still for that read-out and setting: for `C=CC(=O)N1CC(NC(=O)Cn2c(C)c(C(=O)N3CCc4c(cccc4OC)C3)c3cc(Br)cc(C)c32)C1` the value was 6.52; for `C=CC(=O)N1CC(NC(=O)Cn2cc(C(=O)N3CCc4c(cccc4OC)C3)c3cc(Br)ccc32)C1`, 4.94.
Same read-out and setting: to `C=CC(=O)N1CC(NC(=O)Cn2c(C)c(C(=O)N3CCc4c(cccc4OC)C3)c3cc(Cl)ccc32)C1` belongs 5.45.

Another data set relates to GTPase KRas (Homo sapiens), P01116 [G12C]. Description: Inhibition of KRAS G12C mutant (unknown origin) assessed as pseudo first order rate constant incubated for 0.02 to 20 hrs in presence of GDP by rapidfire mass spectrometry analysis.
Conditions: not given
In outline: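 GDP-bound KRASG12C (2 μM) with 10 μM compound. Intact-protein MS measures covalent adduct at Cys12 after 0.02, 0.2, 2 and 20 h. Conversions between 10% and 90% are converted to kobs/[I] (M–1 s–1) under pseudo-first-order kinetics.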
For `C=CC(=O)N1CC(NC(=O)Cn2cc(C(=O)NCc3ccccc3)c3cc(Br)ccc32)C1`, the K is 5 M⁻¹ s⁻¹.
Same read-out and setting: for `C=CC(=O)N1CC(NC(=O)COc2ccc(Br)cc2C(=O)N2CC=C(c3ccccc3)C2)C1` the value was 26 M⁻¹ s⁻¹; for `C=CC(=O)N1CC(NC(=O)Cn2c(C)c(C(=O)N3CCc4c(cccc4OC)C3)c3cc(Br)cc(C)c32)C1`, 83 M⁻¹ s⁻¹; for `C=CC(=O)N1CC(NC(=O)Cn2cc(C(=O)N3CCc4c(cccc4OC)C3)c3cc(Br)ccc32)C1`, 230 M⁻¹ s⁻¹.
Still for that read-out and setting: for `C=CC(=O)N1CC(NC(=O)Cn2c(C)c(C(=O)N3CCc4c(cccc4OC)C3)c3cc(Cl)ccc32)C1` the value was 69 M⁻¹ s⁻¹.

Tested on in another data set: not listed separately
Description: Half life of compound in phosphate buffer at pH 7.4 in presence of GSH by LC/MS analysis. The class given is physicochemical. As to conditions: phosphate buffer with GSH. In outline: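 Intrinsic thiol reactivity toward 5 mM glutathione. Half-life is taken from the rate at which parent compound disappears.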
On to `C=CC(=O)N1CC(NC(=O)Cn2cc(C(=O)NCc3ccccc3)c3cc(Br)ccc32)C1`, for which the half-life (as a rule, the time in which the quantity being followed falls by half) is 1.67 h.
The same measure, in the same setting: to `C=CC(=O)N1CC(NC(=O)COc2ccc(Br)cc2C(=O)N2CC=C(c3ccccc3)C2)C1` belongs 1.67 h; to `C=CC(=O)N1CC(NC(=O)Cn2c(C)c(C(=O)N3CCc4c(cccc4OC)C3)c3cc(Br)cc(C)c32)C1`, 1.67 h.
As to `C=CC(=O)N1CC(NC(=O)Cn2cc(C(=O)N3CCc4c(cccc4OC)C3)c3cc(Br)ccc32)C1`, the half-life was found to be 1.67 h.
The same measure, in the same setting: for `C=CC(=O)N1CC(NC(=O)Cn2c(C)c(C(=O)N3CCc4c(cccc4OC)C3)c3cc(Cl)ccc32)C1` the value was 1.67 h.

The next data set deals with GTPase KRas (Homo sapiens), P01116 [G12C]. In words: Inhibition of KRAS G12C mutant (unknown origin) at 10 uM incubated for 2 hrs in presence of GDP by rapidfire mass spectrometry analysis relative to control.
Conditions: not given
In outline: (§1)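 GDP-bound KRASG12C (2 μM) incubated with 10 μM compound. Intact-protein mass spectrometry quantifies relative % covalent adduct at Cys12 at the stated time point.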
With `C=CC(=O)N1CC(NC(=O)Cn2cc(C(=O)NCc3ccccc3)c3cc(Br)ccc32)C1`, the inhibition turned out to be 29%.
Same read-out and setting: to `C=CC(=O)N1CC(NC(=O)Cn2c(C)c(C(=O)N3CCc4c(cccc4OC)C3)c3cc(Br)cc(C)c32)C1` belongs 100%; to `C=CC(=O)N1CC(NC(=O)Cn2cc(C(=O)N3CCc4c(cccc4OC)C3)c3cc(Br)ccc32)C1`, 100%.
On the same count and under the same terms, for `C=CC(=O)N1CC(NC(=O)Cn2c(C)c(C(=O)N3CCc4c(cccc4OC)C3)c3cc(Cl)ccc32)C1` the value was 100%.

A further data set shares this test system. In words: Inhibition of KRAS G12C mutant (unknown origin) at 10 uM incubated for 20 hrs in presence of GDP by rapidfire mass spectrometry analysis relative to control.
Conditions: not given
In outline: as §1
Consider `C=CC(=O)N1CC(NC(=O)Cn2cc(C(=O)NCc3ccccc3)c3cc(Br)ccc32)C1`, for which the inhibition amounted to 93%.
The same measure, in the same setting: to `C=CC(=O)N1CC(NC(=O)Cn2cc(C(=O)N3CCc4c(cccc4OC)C3)c3cc(Br)ccc32)C1` belongs 100%; to `C=CC(=O)N1CC(NC(=O)Cn2c(C)c(C(=O)N3CCc4c(cccc4OC)C3)c3cc(Cl)ccc32)C1`, 100%.

A further data set addresses GTPase KRas (Homo sapiens, UniProt P01116, C118A/G12C). In words: Inhibition of GDP bound N terminal His-tagged KRAS G12C/C118A mutant (unknown origin) (1 to 169 residues) assessed as reduction in SOS-mediated guanine nucleotide exchange preincubated for 2 hrs followed by addition of SOS and GTP and measured after 1 hr by alphascreen assay.
Conditions: not given
In outline: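 Inhibitor preincubated with protein 2 h, then SOS1 and GTP added to exchange GTP into the nucleotide site. GTP loading read as proximity of RAF Ras-binding domain, which binds only active KRAS. IC50 from dose response.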
On the technique in general: Bead proximity is the source of the signal in Alpha formats.
As to `C=CC(=O)N1CC(NC(=O)COc2ccc(Br)cc2C(=O)N2CC=C(c3ccccc3)C2)C1`, the pIC50 is 5.56.

The next data set has as its system GTPase KRas (Homo sapiens), P01116 [G12C]. Description: Inhibition of KRAS G12C mutant (unknown origin) at 10 uM incubated for 0.2 hrs in presence of GDP by rapidfire mass spectrometry analysis relative to control.
Conditions: not given
In outline: as §1
With `C=CC(=O)N1CC(NC(=O)Cn2c(C)c(C(=O)N3CCc4c(cccc4OC)C3)c3cc(Br)cc(C)c32)C1`, the inhibition was 39%.
Still for that read-out and setting: to `C=CC(=O)N1CC(NC(=O)Cn2cc(C(=O)N3CCc4c(cccc4OC)C3)c3cc(Br)ccc32)C1` belongs 92%; to `C=CC(=O)N1CC(NC(=O)Cn2c(C)c(C(=O)N3CCc4c(cccc4OC)C3)c3cc(Cl)ccc32)C1`, 34%.
